Test results from ChEMBL document CHEMBL3994667, “Small Molecule Lysyl Oxidase-like 2 (LOXL2) Inhibitors: The Identification of an Inhibitor Selective for LOXL2 over LOX” (ACS Med Chem Lett, 2017).

What was measured:
Lysyl oxidase homolog 2 [1] = biological target: T1, Lysyl oxidase homolog 2 (Homo sapiens, UniProt Q9Y4K0); assay: Inhibition of full length recombinant human LOXL2 expressed in CHO cells assessed as reduction in H2O2 production using DAP as substrate preincubated for 2 hrs followed by substrate addition measured every 2 minutes for 50 minutes by Amplex red dye based fluorescence assay
T1 sequence (Q9Y4K0 whole entry): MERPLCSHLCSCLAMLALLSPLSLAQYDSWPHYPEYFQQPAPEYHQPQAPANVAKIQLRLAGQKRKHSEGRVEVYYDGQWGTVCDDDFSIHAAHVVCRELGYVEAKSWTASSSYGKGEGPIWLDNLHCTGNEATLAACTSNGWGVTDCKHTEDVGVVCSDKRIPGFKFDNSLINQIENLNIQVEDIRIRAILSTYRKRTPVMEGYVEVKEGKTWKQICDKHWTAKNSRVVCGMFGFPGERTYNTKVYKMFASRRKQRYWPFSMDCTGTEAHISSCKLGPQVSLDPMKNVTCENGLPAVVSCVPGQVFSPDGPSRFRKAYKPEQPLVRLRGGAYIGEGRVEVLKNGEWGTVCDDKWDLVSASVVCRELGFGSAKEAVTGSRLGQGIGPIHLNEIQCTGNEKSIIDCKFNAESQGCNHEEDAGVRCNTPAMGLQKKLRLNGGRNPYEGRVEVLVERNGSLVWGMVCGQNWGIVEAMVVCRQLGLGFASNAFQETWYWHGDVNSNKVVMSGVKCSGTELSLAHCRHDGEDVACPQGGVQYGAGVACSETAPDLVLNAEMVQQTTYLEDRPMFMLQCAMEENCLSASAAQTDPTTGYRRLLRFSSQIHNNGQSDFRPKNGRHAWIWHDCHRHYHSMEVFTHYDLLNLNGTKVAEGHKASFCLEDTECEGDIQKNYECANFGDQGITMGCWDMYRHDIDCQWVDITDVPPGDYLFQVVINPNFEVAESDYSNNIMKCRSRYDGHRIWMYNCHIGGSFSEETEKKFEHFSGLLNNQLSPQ

Protein-lysine 6-oxidase = biological target: T2, Protein-lysine 6-oxidase (Homo sapiens, UniProt P28300); assay: Inhibition of full length recombinant human LOX expressed in HEK cells assessed as reduction in H2O2 production using DAP as substrate preincubated for 2 hrs followed by substrate addition measured every 2 minutes for 50 minutes in presence of BSA by Amplex red dye based fluorescence assay
T2 sequence (P28300 whole entry): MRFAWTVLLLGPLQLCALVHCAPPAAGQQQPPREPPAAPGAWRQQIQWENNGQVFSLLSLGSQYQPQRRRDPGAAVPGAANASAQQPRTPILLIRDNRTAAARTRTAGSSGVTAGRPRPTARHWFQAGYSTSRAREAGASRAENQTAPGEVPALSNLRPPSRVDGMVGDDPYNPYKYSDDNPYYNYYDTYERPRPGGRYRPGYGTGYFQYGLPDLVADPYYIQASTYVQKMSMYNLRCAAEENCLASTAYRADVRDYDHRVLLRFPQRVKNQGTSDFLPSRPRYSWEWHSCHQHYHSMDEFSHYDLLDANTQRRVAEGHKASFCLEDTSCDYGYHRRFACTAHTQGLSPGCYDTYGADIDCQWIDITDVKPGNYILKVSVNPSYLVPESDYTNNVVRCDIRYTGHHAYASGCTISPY
Summary of the method: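 Enzyme source: serum-free conditioned media from HEK cells stably expressing human LOX, with BSA added to give measurable activity. Activity is measured as H2O2 from oxidative deamination of 1,5-diaminopentane (DAP), read by Amplex Red. IC50 is given as geometric mean x/÷ geometric standard deviation, with N-values reported.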

Lysyl oxidase homolog 2 [2] = biological target: T1, Lysyl oxidase homolog 2; assay: Inhibition of full length recombinant human LOXL2 expressed in CHO cells assessed as reduction in H2O2 production using DAP as substrate preincubated for 2 hrs followed by substrate addition measured every 2 minutes for 50 minutes in presence of BSA by Amplex red dye based fluorescence assay
Summary of the method: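 Serum-free concentrated conditioned medium from CHO cells stably expressing human LOXL2, supplemented with BSA. Compounds preincubated for 2 h (the screening preincubation time). Substrate was 1,5-diaminopentane, and the H2O2 formed was detected with Amplex Red. IC50 given as geometric mean x/÷ geometric SD over N determinations.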

Lysyl oxidase homolog 2 [3] = biological target: T3, Lysyl oxidase homolog 2 (Mus musculus, UniProt P58022); assay: Inhibition of full length recombinant mouse LOXL2 expressed in CHO cells assessed as reduction in H2O2 production using DAP as substrate preincubated for 2 hrs followed by substrate addition measured every 2 minutes for 50 minutes in presence of BSA by Amplex red dye based fluorescence assay; type: cell-based
T3 sequence (P58022 whole entry): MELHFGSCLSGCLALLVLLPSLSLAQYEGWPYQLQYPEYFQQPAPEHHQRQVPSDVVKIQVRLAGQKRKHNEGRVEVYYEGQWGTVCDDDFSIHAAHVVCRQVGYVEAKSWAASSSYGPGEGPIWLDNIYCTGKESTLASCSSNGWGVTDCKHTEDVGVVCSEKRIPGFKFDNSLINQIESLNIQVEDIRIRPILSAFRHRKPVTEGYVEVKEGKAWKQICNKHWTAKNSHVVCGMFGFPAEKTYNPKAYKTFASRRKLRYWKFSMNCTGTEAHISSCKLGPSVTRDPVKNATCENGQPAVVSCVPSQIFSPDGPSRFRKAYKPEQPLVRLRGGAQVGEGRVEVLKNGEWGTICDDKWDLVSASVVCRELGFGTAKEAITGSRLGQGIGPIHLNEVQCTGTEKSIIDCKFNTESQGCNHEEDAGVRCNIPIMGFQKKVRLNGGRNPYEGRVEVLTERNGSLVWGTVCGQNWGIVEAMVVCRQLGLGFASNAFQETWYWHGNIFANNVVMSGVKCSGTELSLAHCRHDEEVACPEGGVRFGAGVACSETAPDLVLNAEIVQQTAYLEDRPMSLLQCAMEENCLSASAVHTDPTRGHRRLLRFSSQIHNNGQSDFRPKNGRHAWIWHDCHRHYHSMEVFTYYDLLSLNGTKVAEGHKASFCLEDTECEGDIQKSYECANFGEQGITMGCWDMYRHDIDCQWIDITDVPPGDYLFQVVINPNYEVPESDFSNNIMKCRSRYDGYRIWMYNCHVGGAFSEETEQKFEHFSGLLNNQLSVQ
Summary of the method: (§1)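 Rodent LOXL2 is tested under the same conditions as the BSA-supplemented assay: conditioned media plus BSA, with DAP as substrate and Amplex Red detection of H2O2. Species are mouse and rat. IC50 is the geometric mean x/÷ geometric standard deviation from 3 determinations.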

Lysyl oxidase homolog 2 [4] = biological target: T1, Lysyl oxidase homolog 2; assay: Inhibition of full length recombinant human LOXL2 expressed in CHO cells assessed as reduction in H2O2 production using DAP as substrate preincubated for 15 mins followed by substrate addition measured every 2 minutes for 50 minutes by Amplex red dye based fluorescence assay
Summary of the method: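 Enzyme source: serum-free concentrated conditioned medium from CHO cells stably expressing human LOXL2. Inhibitor preincubated with enzyme for 15 min, then 1,5-diaminopentane (DAP) added. H2O2 from oxidative deamination read by Amplex Red. IC50 reported as geometric mean x/÷ geometric SD, with N given.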

Lysyl oxidase homolog 2 [5] = biological target: T4, Lysyl oxidase homolog 2 (Rattus norvegicus, UniProt B5DF27); assay: Inhibition of full length recombinant rat LOXL2 expressed in CHO cells assessed as reduction in H2O2 production using DAP as substrate preincubated for 2 hrs followed by substrate addition measured every 2 minutes for 50 minutes in presence of BSA by Amplex red dye based fluorescence assay; summary of the method: as §1
T4 sequence (B5DF27 whole entry): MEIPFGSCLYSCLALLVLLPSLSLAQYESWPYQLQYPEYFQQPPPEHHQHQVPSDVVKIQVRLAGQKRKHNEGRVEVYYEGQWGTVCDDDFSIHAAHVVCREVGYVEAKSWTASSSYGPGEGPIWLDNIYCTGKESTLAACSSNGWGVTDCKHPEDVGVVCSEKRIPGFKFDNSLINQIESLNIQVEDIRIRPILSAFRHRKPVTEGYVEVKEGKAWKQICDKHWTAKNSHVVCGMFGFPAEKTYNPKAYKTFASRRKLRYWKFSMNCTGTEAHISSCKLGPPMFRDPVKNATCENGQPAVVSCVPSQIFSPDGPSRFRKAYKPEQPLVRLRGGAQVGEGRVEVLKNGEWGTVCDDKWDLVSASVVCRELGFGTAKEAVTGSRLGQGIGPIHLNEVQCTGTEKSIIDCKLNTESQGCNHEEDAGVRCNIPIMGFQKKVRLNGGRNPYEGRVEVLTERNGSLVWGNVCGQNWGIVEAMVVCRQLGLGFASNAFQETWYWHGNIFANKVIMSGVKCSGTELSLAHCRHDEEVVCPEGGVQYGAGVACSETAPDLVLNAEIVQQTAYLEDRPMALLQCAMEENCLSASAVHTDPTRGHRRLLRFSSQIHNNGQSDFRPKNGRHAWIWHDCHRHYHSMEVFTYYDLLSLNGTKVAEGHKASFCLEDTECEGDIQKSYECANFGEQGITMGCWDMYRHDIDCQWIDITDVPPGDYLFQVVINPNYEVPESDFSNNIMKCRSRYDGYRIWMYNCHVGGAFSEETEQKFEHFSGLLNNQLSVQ

Row | Compound | IC50 (Lysyl oxidase homolog 2 [1]) | further results
1 | NCc1cc(-c2cccnc2)ncc1C(F)(F)F | > 31000 nM | –
2 | NCCc1ccccc1 [PHENETHYLAMINE] | 60100 nM | –
3 | NCCc1ccncc1 | 8210 nM | –
4 | N[C@@H]1C[C@H]1c1ccccc1.N[C@H]1C[C@@H]1c1ccccc1 [TRANYLCYPROMINE] | > 100000 nM | –
5 | NCc1ccc(F)cc1 | 26000 nM | –
6 | CNCc1ccc(C#N)cc1 | > 100000 nM | –
7 | NCc1ccccc1 [BENZYLAMINE] | 64700 nM | –
8 | NCc1ccc(N)cc1 | 47000 nM | –
9 | N#CCCN | 66 nM | IC50 (Protein-lysine 6-oxidase): 550 nM; IC50 (Lysyl oxidase homolog 2 [2]): 83 nM; IC50 (Lysyl oxidase homolog 2 [3]): 128 nM; IC50 (Lysyl oxidase homolog 2 [4]): 243 nM; IC50 (Lysyl oxidase homolog 2 [5]): 127 nM

Continued by falling IC50 (Lysyl oxidase homolog 2 [1]), values first:

Row | IC50 (Lysyl oxidase homolog 2 [1]) | Compound | further results
10 | 6040 nM | NCc1ccnc2ccccc12 | –
11 | 4970 nM | N=C(N)c1cccc(CN)c1 | –
12 | 3620 nM | COC(=O)c1ccc(CN)cc1 | –
13 | 3540 nM | COC(=O)c1cccc(CN)c1 | –
14 | 1220 nM | NCc1ccncc1 | –
15 | 1110 nM | N=C(N)c1ccc(CN)cc1 | –
16 | 902 nM | NCc1ccc(-c2nccs2)cc1 | –
17 | 719 nM | NCc1ccc([N+](=O)[O-])cc1 | –
18 | 670 nM | N#Cc1ccc(CN)cc1 | –
19 | 431 nM | NCc1ccncc1F | –
20 | 385 nM | NCc1ccnc(F)c1 | –
21 | 321 nM | NCc1ccnc(-c2cccnc2)c1 | –
22 | 203 nM | NCc1ccnc(-n2ccnc2)c1 | –
